Sampled rows, rich in hits. Any-hit rate of the full collection: about 2.4%.
b-catenin transl: alters nuclear translocation of beta-catenin in HeLa cells | immunofluorescence imaging | nuclear translocation activity, % at 5 µM | 0.3% of 190,000 active | AID 1665;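 active = nuclear translocation activity above 50% at 5 µM, with a well cell count of 50 or more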;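 note: per-cell ratio of nuclear to cytoplasmic median beta-catenin stain intensity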
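System: HeLa cells, endogenous beta-catenin; compound dosing: 5 µM primary single dose, 0.1% DMSO, 0.02–20 µM confirmation series; incubation: 24 h compound exposure at 37°C, 5% CO2; signal: beta-catenin immunofluorescence imaging with DAPI; evaluation: % activation, nuclear-to-cytoplasmic median beta-catenin signal ratio per cell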
STAT3 act: STAT3 signaling activation; U3A cells, IL-6 STAT3-luciferase reporter, luminescence; 100% = signal with IL-6 EC80 alone; activation (% of control), % at 5.6 µM; 0.91% of 190,000 active; AID 871;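 active = activation above the screen-wide mean of compound activation plus 3 SD, cut at about 130% in these data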
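Material: human STAT1-deficient U3A cells with stable STAT3-luciferase reporter / Probe or stimulus: IL-6 stimulus at 33 ng/mL final / Schedule: 1 h compound pre-exposure, 6 h IL-6 stimulation, 37 °C / Technique: luminescence / Read-out basis: percent of IL-6-only median luminescence / Control set: IL-6-only high control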
STAT3 inh-1: reduces IL-6 driven STAT3 reporter signal | AID 862 | 0.89% of 190,000 active | inhibition, % at 5.5 µM | U3A cells, IL-6 STAT3-luciferase reporter, luminescence; host cell line lacks STAT1;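 active = inhibition above the mean inhibition across all screened compounds plus 3 SD, cut at about 44% in these data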
STAT1 blocker: STAT1 signaling inhibition; NIH 3T3 STAT1-luciferase reporter, IFN-gamma, luminescence; inhibition, % at 5.5 µM; 0.35% of 200,000 active; AID 920;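 active = inhibition above a set limit, the mean inhibition across all tested compounds plus 3 SD, cut at about 34% in these data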
MT stabilize HCS: microtubule stabilization, imaging screen; HeLa tubulin immunostaining HCS, 24 h; share of cells brighter than vehicle mean+2SD; % tubulin-high responders, % at 10 µM; 0.83% of 200,000 active;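 active = plate Z-score above 3 for both tubulin-high and condensed-nucleus cell shares, with cell loss under 80%, at 10 µM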;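 note: anti alpha tubulin signal scored within the nucleus-defined area of each cell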
STAT3 inh-2: STAT3 inhibition, confirmation assay; 45% of 1,200 active; U3A cells, IL-6 STAT3 luciferase reporter, luminescence; cell line lacks STAT1; inhibition, % at 5.7 µM; shares compounds with STAT3 inh-1;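 active = inhibition above the hit cutoff computed for the primary STAT3 screen, cut at about 44% in these data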
NFkB inh STAT3ct: NF-kappaB inhibition in STAT3 inhibitor counter-screen; shares compounds with STAT3 inh-1; HEK293T NF-kB luciferase reporter, TNF-alpha induced; inhibition, % at 5.7 µM; 36% of 1,200 active; AID 1308;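 active = inhibition above the mean of solvent-only control wells plus 3 SD, cutoff set per campaign, cut at about 13% in these data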
STAT1 inh STAT3c: counter-screen for STAT3 inhibitors: STAT1 inhibition; 27% of 1,200 active; inhibition, % at 5.7 µM; shares compounds with STAT3 inh-1; NIH 3T3 STAT1-luciferase reporter, IFN-gamma induced, luminescence;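 active = inhibition above the mean plus 3 SD of solvent-only control wells, limit set per screening run, cut at about 16% in these data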
A number is an active result; . = inactive; / = no result given.

SMILES	b-catenin transl	STAT3 act	STAT3 inh-1	STAT1 blocker	MT stabilize HCS	STAT3 inh-2	NFkB inh STAT3ct	STAT1 inh STAT3c
O=C(N/N=C/c1cccs1)C(=O)Nc1cccc(Cl)c1	.	.	.	.	.	/	/	/
CCOc1cccc(/C=C/c2cc(C(=O)O)c3ccccc3n2)c1OC	.	/	/	/	/	/	/	/
Cc1nc(-c2cccc(NC(=O)c3cccs3)c2)cs1	.	.	.	.	.	/	/	/
CCc1nn2cc(-c3ccccc3)nc2s1	.	.	91	.	.	69	38	.
C=CCn1c(C)cc(C2=NNC(=NC(C)(C)C)SC2)c1C	.	.	57.6	.	.	45.5	28.0	.
CCCOC(=O)c1ccc(NC(=O)c2nc3nc(C)cc(C)n3n2)cc1	.	.	.	.	.	/	/	/
Cc1cc(C)nc(-n2ncc3c2CC(c2cccc(Cl)c2)CC3=O)n1 (stereo unspecified)	.	.	.	.	.	/	/	/
O=C(NC1=NCCS1)c1cc2ccccc2o1	.	.	63.6	.	.	.	.	.
Cc1ccc(C(=O)NC2CCc3ccccc3C2=O)cc1 (stereo unspecified)	.	.	.	.	.	/	/	/
CC(C)Cn1c(N)c(C(=O)CSc2cc(Cl)ccc2Cl)c(=O)n(C)c1=O	.	.	.	.	.	/	/	/
COc1cc(/C=N\Nc2nc3ccccc3[nH]2)cc(OC)c1OC	.	.	74.3	.	.	.	19.5	.
CCCCCCn1ccc(=N)cc1	.	.	70	.	.	56	18	.
COc1cccc(-c2cn3nc(C)c(C)nc3n2)c1	.	.	.	.	.	/	/	/
Cc1ccccc1OCc1csc(N)n1	.	.	.	.	.	/	/	/
COc1cc(SC)ccc1C(=O)Nc1ccc2c(c1)OCCO2	.	.	53.7	.	.	.	.	.
Cc1nnc(C)c2c(C)n(-c3ccccc3N)c(C)c12	.	.	.	.	.	/	/	/
O=C(Nc1ccncc1)c1ccc(-c2ccccc2)cc1	.	.	82.4	.	.	76.8	.	.
CCOC(=O)Cc1csc(SCC(=O)c2c(N)n(CC(C)C)c(=O)n(C)c2=O)n1	.	.	64.1	.	.	52.0	.	.
Cn1c(CN2CCCCC2)nc2cc(NC(=O)c3ccc(Cl)cc3)ccc21	/	.	69.5	.	.	69.8	22.7	.
Cc1cccc(-n2ncc3c(N4CCOCC4)ncnc32)c1	.	.	77.7	.	.	62.3	28.2	.
CCCCOc1ncnc2c1[nH]c1ccc(OC)cc12	.	.	45.9	.	.	.	.	.
Cc1csc(SCC(=O)c2c(N)n(CC(C)C)c(=O)n(C)c2=O)n1	.	.	48.8	.	.	48.8	.	19.8
O=C(CCc1nnc(C2CCCCC2)o1)N1CCC(Oc2cccnc2)CC1	.	.	.	.	.	/	/	/
O=C(NC(=S)Nc1cccnc1)c1cccs1	.	.	.	.	.	/	/	/
CCOc1ccc(-n2c(-c3ccc(OC)cc3)c[n+]3c2CCCCC3)cc1	.	.	84.6	.	.	87.0	14.6	32.6
SMILES	b-catenin transl	STAT3 act	STAT3 inh-1	STAT1 blocker	MT stabilize HCS	STAT3 inh-2	NFkB inh STAT3ct	STAT1 inh STAT3c
CC1=NN(c2nc(-c3ccccc3)cs2)C(=O)C1N=Nc1ccccc1 (stereo unspecified)	.	.	.	.	.	/	/	/
Cc1ccccc1NC(=O)c1cnc2ccccn2c1=O	.	.	72.3	.	.	.	.	.
Nc1cc(-c2ccc(Br)cc2)nn1Cc1ccccc1	.	.	67	.	.	58	.	.
O=C(/C=C/c1cccc([N+](=O)[O-])c1)Nc1ccc(NC(=O)c2cccs2)cc1	.	.	.	.	.	/	/	/
CCc1ccc(CNC(=O)c2cc3c(C)nc4ccccc4c3o2)cc1	.	.	52	.	.	.	.	.
Cc1nn(C)c(Cl)c1CN1CCC(CO)(CCOc2ccccc2)CC1	.	.	.	.	.	/	/	/
C=C1c2cc3c(cc2NC(=S)N1Cc1ccccc1)OCO3	.	/	/	/	/	/	/	/
COc1ccc(-n2cc(-c3ccc(C)cc3)[n+]3c2SCC3)cc1	.	.	68.6	.	.	75.2	.	23.0
Cc1csc(NC(=O)C2COc3ccccc3O2)n1 (stereo unspecified)	.	.	57.1	.	.	.	.	.
COC(=O)N/N=C/c1cn(Cc2ccccc2Cl)c2ccccc12	.	.	.	.	.	/	/	/
Clc1ccc(-n2ncc3c(N4CCCCCC4)ncnc32)cc1	.	.	87.2	.	.	70.9	49.3	.
COc1cc(/C=N/NC(=O)CC23CC4CC(CC(C4)C2)C3)cc(Br)c1OCC(=O)N(C)C	/	.	.	.	.	/	/	/
COc1ccc(-c2cn3nc4c(nc3n2)CCCC4)cc1	/	.	70.2	.	.	.	.	.
COc1ccccc1C(=O)NNC(=O)c1ccc(F)cc1	.	.	.	.	.	/	/	/
Cc1nn(-c2nc3ccccc3s2)c(N)c1-c1ccccc1	/	.	.	.	.	/	/	/
Cc1cc2nccc(-c3cccnc3)n2n1	.	.	.	.	.	/	/	/
CCc1cccc(CC)c1NC(=O)CSc1nc2ccc(N3C(=O)C4C(C3=O)[C@H]3C=C[C@@H]4C3)cc2s1 (stereo partly specified)	.	.	.	.	.	/	/	/
COCCn1c(SCCCC(=O)c2ccc(Br)cc2)nnc1-c1ccncc1	/	.	52.6	.	.	45.5	13.2	.
O=C1C(c2ccnc3ccccc23)=C(O)c2ccccc21	.	.	47.5	.	.	.	38.0	.
COc1ccc(C(=O)CSc2nc3ccc([N+](=O)[O-])cc3[nH]2)cc1	.	.	.	.	.	/	/	/
O=C(CCSc1ccccc1)Nc1nnc(-c2cccs2)o1	.	/	/	.	.	/	/	/
COc1ccc(OCC(O)CNC(=O)c2ccc(C)cc2)cc1 (stereo unspecified)	.	/	/	/	/	/	/	/
CCCCOc1ncnc2c1[nH]c1ccccc12	.	.	50.1	.	.	.	19.1	25.0
COc1ccc(Cn2c(=O)[nH]c3cc(C(=O)NCCc4ccc(S(N)(=O)=O)cc4)ccc3c2=O)cc1	.	.	.	.	.	/	/	/
CC(C)c1ccc(/C=N/NC(=O)c2c(Cl)cnn2C)cc1	.	.	.	.	.	/	/	/
O=C(c1ccc(Cl)s1)N1CCN(c2nc3ccccc3s2)CC1	.	.	.	.	.	/	/	/
COc1ccc(CCNC2CC(=O)N(C3CCCCC3)C2=O)cc1OC (stereo unspecified)	.	.	.	.	.	/	/	/
Cc1ccc(C(=O)/C=C2\NCC(C)NC2=O)cc1 (stereo unspecified)	.	.	65.1	.	.	.	.	.
Cc1noc(C)c1C(=O)OCC(=O)C12CC3CC(CC(C3)C1)C2	.	.	.	.	.	/	/	/
